Test results taken from ChEMBL document CHEMBL4251598, “Development of novel bis-pyrazole derivatives as antitumor agents with potent apoptosis induction effects and DNA damage” (Eur J Med Chem, 2018).
The source made the active and inactive calls.

Columns and labels:
[1] = tested on: HCT-116; assay: Antiproliferative activity against human HCT116 cells after 72 hrs by MTT assay; type: functional, cell-based; conditions: HCT-116, 72 h
Summary of the method: (§1)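 Cells in DMEM with 10% FBS, 10^4 cells/mL, adhered overnight at 37 °C, 5% CO2. Treated in triplicate with a range of concentrations for 72 h. MTT (5 mg/mL solution) added for the last 4 h, formazan dissolved in DMSO, absorbance read at 570 nm. IC50 calculated from percent inhibition. Mean ± SD of three independent experiments.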

[2] = tested on: HCT-116; assay: Potency index, ratio of ADM IC50 to compound IC50 for human HCT116 cells; type: functional
[3] = Acute toxicity in ICR mouse assessed as survival at 250 mg/kg, ip measured on day 14; type: organism-based; conditions: in vivo
Summary of the method: (§2)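 Female ICR mice, 10 per group, single intraperitoneal injection at 488.3, 390.6, 312.5, 250 or 200 mg/kg, or vehicle control. Survival, eating, drinking, body weight and activity were monitored for up to 14 days after dosing. MTD was defined as the highest dose giving no drug-related moribund state or death, with temporary body-weight loss within 20%. LD50 was calculated from mortality.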

[4] = tested on: Mus musculus; assay: Acute toxicity in ICR mouse assessed as effect on body weight at 200 mg/kg, ip measured up to 14 days post dose; type: organism-based; conditions: in vivo, 336 h; summary of the method: as §2
[5] = tested on: SGC-7901; assay: Antiproliferative activity against human SGC7901 cells after 72 hrs by MTT assay; type: functional, cell-based; conditions: SGC-7901, 72 h; summary of the method: as §1
[6] = tested on: Mus musculus; assay: Acute toxicity in ICR mouse assessed as mouse mortality level at 312.5 mg/kg, ip measured on day 3 post dose; type: organism-based; conditions: in vivo; summary of the method: as §2
[7] = tested on: Mus musculus; assay: Acute toxicity in ICR mouse assessed as effect on eating behaviour at 200 mg/kg, ip measured up to 14 days post dose; type: organism-based; conditions: in vivo, 336 h; summary of the method: as §2
[8] = tested on: SMMC-7721; assay: Antitumor activity against human SMMC7721 cells xenografted in BALB/c mouse assessed as tumor growth inhibition at 30 mg/kg, ip measured after 19 days relative to control; type: functional; conditions: SMMC-7721, ip, 456 h, read-out: TGI
Summary of the method: (§3)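 Female BALB/c nude mice, 5-6 weeks old, inoculated subcutaneously with 10^6 SMMC-7721 cells. At 50-100 mm³ tumours, mice were randomized to ip compound (15 or 30 mg/kg), ADM (15 mg/kg) or vehicle, n = 6 per group. Caliper volume ½(L×W²) measured every 3 days to day 19, with body weight monitored. Tumours excised and weighed at the end.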

[9] = tested on: L02; assay: Cytotoxicity against human LO2 cells assessed as reduction in cell survival at 0.2 to 5 uM after 72 hrs by MTT assay; type: cell-based; conditions: l02, 72 h
Summary of the method: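 LO2 normal liver cells in DMEM with 10% FBS, plated at 10^4 cells/mL, adhered overnight. Exposed to graded concentrations for 72 h alongside SMMC-7721. MTT added for the last 4 h, formazan dissolved in DMSO, A570 read. Percent inhibition, mean ± SD of three independent experiments.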

[10] = Acute toxicity in ICR mouse assessed as survival at 390.6 mg/kg, ip measured on day 14; type: organism-based; conditions: in vivo; summary of the method: as §2
[11] = tested on: SMMC-7721; assay: Induction of apoptosis in human SMMC7721 cells assessed as increase in cleaved caspase-3 expression at 0.2 to 3.2 uM after 72 hrs by Western blot analysis relative to control; type: functional, cell-based
Summary of the method: (§4)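 Sub-confluent SMMC-7721 cells treated with vehicle, compound or ADM at indicated concentrations for 72 h. Lysed on ice in NP-40/deoxycholate/SDS buffer with PMSF and leupeptin. Up to 50 µg protein run on SDS-PAGE, transferred to PVDF and probed with specific antibodies; ECL detection. Bands quantified by densitometry relative to β-actin, mean ± SD of three experiments.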

[12] = tested on: SGC-7901; assay: Potency index, ratio of 5-FU IC50 to compound IC50 for human SGC7901 cells; type: functional
[13] = tested on: SMMC-7721; assay: Induction of apoptosis in human SMMC7721 cells assessed as apoptotic cells at 0.8 uM after 72 hrs by FITC-Annexin-V/7AAD/propidium iodide staining based flow cytometry relative to control; type: functional
Summary of the method: (§5)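 SMMC-7721 cells cultured overnight, then treated in triplicate with 0.2, 0.8 or 3.2 μM, vehicle, or ADM (3.2 μM) for 72 h. Stained with annexin V and PI (methods section: APC-annexin V/7-AAD) for 15 min at room temperature. Mean ± SD of three independent experiments.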

[14] = tested on: SMMC-7721; assay: Induction of apoptosis in human SMMC7721 cells assessed as increase in Bax expression after 72 hrs by Western blot analysis; type: functional, cell-based; summary of the method: as §4
[15] = tested on: Mus musculus; assay: Toxicity in BALB/c mouse xenografted with human SMMC7721 cells assessed as effect on body weight at 15 to 30 mg/kg, ip measured after 19 days; type: organism-based; conditions: in vivo, 456 h; summary of the method: as §3
[16] = tested on: SMMC-7721; assay: Potency index, ratio of 5-FU IC50 to compound IC50 for human SMMC7721 cells; type: functional
[17] = tested on: SMMC-7721; assay: Induction of apoptosis in human SMMC7721 cells assessed as increase in cleaved PARP expression at 0.2 to 3.2 uM after 72 hrs by Western blot analysis relative to control; type: functional, cell-based; summary of the method: as §4
[18] = tested on: SMMC-7721; assay: Induction of apoptosis in human SMMC7721 cells assessed as apoptotic cells at 0.2 uM after 72 hrs by FITC-Annexin-V/7AAD/propidium iodide staining based flow cytometry relative to control; type: functional; summary of the method: as §5
[19] = tested on: Mus musculus; assay: Acute toxicity in ICR mouse assessed as effect on drinking behaviour at 200 mg/kg, ip measured up to 14 days post dose; type: organism-based; conditions: in vivo, 336 h; summary of the method: as §2
[20] = tested on: Mus musculus; assay: Acute toxicity in ICR mouse assessed as mouse mortality level at 200, ip measured on day 1 to 3 days post dose; type: organism-based; conditions: in vivo; summary of the method: as §2
[21] = Acute toxicity in ICR mouse assessed as survival at 312.5 mg/kg, ip measured on day 14; type: organism-based; conditions: in vivo; summary of the method: as §2
[22] = tested on: SMMC-7721; assay: Induction of apoptosis in human SMMC7721 cells assessed as apoptotic cells at 3.2 uM after 72 hrs by FITC-Annexin-V/7AAD/propidium iodide staining based flow cytometry relative to control; type: functional; summary of the method: as §5
[23] = tested on: Mus musculus; assay: Acute toxicity in ICR mouse assessed as effect on animal activity at 200 mg/kg, ip measured up to 14 days post dose; type: organism-based; conditions: in vivo, 336 h; summary of the method: as §2
[24] = tested on: SMMC-7721; assay: Induction of apoptosis in human SMMC7721 cells assessed as increase in cleaved PARP expression at 3.2 uM after 72 hrs by Western blot analysis relative to control; type: functional, cell-based; summary of the method: as §4
[25] = tested on: SMMC-7721; assay: Potency index, ratio of ADM IC50 to compound IC50 for human SMMC7721 cells; type: functional
[26] = tested on: Mus musculus; assay: Acute toxicity in ICR mouse assessed as mouse mortality level at 200 to 250 mg/kg, ip measured on day 4 post dose; type: organism-based; conditions: in vivo; summary of the method: as §2
[27] = tested on: SMMC-7721; assay: Induction of apoptosis in human SMMC7721 cells assessed as apoptotic cells after 72 hrs by FITC-Annexin-V/7AAD/propidium iodide staining based flow cytometry; type: functional, cell-based; summary of the method: as §5
[28] = Acute toxicity in ICR mouse at 200 to 488.3 mg/kg, ip; type: organism-based; conditions: in vivo; summary of the method: as §2
[29] = tested on: Mus musculus; assay: Acute toxicity in ICR mouse assessed as mouse mortality level at 200 to 488.3 mg/kg, ip measured at 1 to 4 hrs post dose; type: organism-based; conditions: in vivo; summary of the method: as §2

With `COc1ccc(Oc2c(/C=N\OCc3c(Cl)c(-c4ccc(Cl)cc4)nn3C)c(C)nn2C)cc1` the IC50 [1] was 1260 nM, the “Ratio IC50” value [2] was 2 - 3 and the survival at 14 day [3] was 70%. For the same compound, the Activity [4] was “Non-Toxic”, the IC50 [5] was 2010 nM and the Activity [6] was “Non-Toxic”. For the same compound, the Activity [7] was “Non-Toxic”, the inhibition in vivo at 30 mg/kg [8] was 65.3% and the Activity [9] was “Non-Toxic”. The survival at 14 day [10] was 40%, the Activity [11] was “Active” and the “Ratio IC50” value [12] was 17 - 50. The Activity [13] was 49.2%, the Activity [14] was “Dose-dependent effect” and the Activity [15] was “Non-Toxic”. The “Ratio IC50” value [16] was 17 - 50, the Activity [17] was “Active” and the Activity [18] was 29.6%. The Activity [19] was “Non-Toxic”, the Activity [20] was “Non-Toxic” and the survival at 14 day [21] was 60%. For the same compound, the Activity [22] was 63.2%, the Activity [23] was “Non-Toxic” and the Activity [24] was “Active”. For the same compound, the “Ratio IC50” value [25] was 2 - 3, the Activity [26] was “Non-Toxic” and the Activity [27] was “Dose-dependent effect”. The LD50 [28] was 350 mg/kg and the Activity [29] was “Non-Toxic”.
